Laboratory results taken from the array DNA melting data of Ke et al. (doi:10.1101/2024.01.08.574731).

Tests used:
[1] = melting temperature; fluorescence melt of hairpins on a sequencing array, two-state fit, raised by 9.35 °C to match UV melts; conditions: sodium 0.088 M
In short: (§1)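 Melting temperature and folding enthalpy were obtained by bootstrapped two-state fitting. Fits used Cy3 fluorescence of library hairpins with annealed Cy3 and quencher oligos on a sequenced MiSeq flow cell, imaged in 50 mM Na-HEPES pH 8.0, 25 mM NaCl in 2.5 °C steps up to 60 °C and normalised to pre-quench Cy3 and control constructs. Four replicates were combined by inverse-variance weighting, and fitted temperatures were raised by 9.35 °C to match UV melts.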

[2] = folding enthalpy; higher = less favourable; fluorescence melt of hairpins on a sequencing array, two-state fit; conditions: sodium 0.088 M
In short: as §1

Sequence	Tm [1]	folding enthalpy [2]
GCAAAGCGAAAGCTCCGC ((..(((....)))..))	29 °C	-11.4 kcal/mol
GCGATGCGAAAGCTACGC (((..((....))..)))	65 °C	-18.1 kcal/mol
ATGGGGAAACCCAT (((((....)))))	47.3 °C	-23.4 kcal/mol
GTCCATCGAAAGATAGAC (((.(((....))).)))	35.2 °C	-30.5 kcal/mol
GATCCCACAGGGATC ((((((...))))))	67.1 °C	-33.1 kcal/mol
GAACCACGAAAGTGCTTC (((.(((....))).)))	32.3 °C	-17.1 kcal/mol
GGTAGCCGAAAGGCCACC (((.(((....))).)))	52.2 °C	-19.5 kcal/mol
GATAGCGAAAGCTGGATC ((((((....)))..)))	29.6 °C	-12.9 kcal/mol
GTATCTCGAAAGAGCTAC (((.(((....))).)))	36 °C	-21.8 kcal/mol
GCAGCAGCGAAAGCTTGC (((..(((....))))))	43.5 °C	-13.6 kcal/mol
GGGCTCGGAAACAAGCCC (((((.(....).)))))	51.4 °C	-28.1 kcal/mol
GGCTGAGGAAACTTGGCC (((..((....))..)))	43.8 °C	-30.8 kcal/mol
GGTTTCGAAAGAAGCACC ((((((....)))..)))	28.6 °C	-16.5 kcal/mol
GTTTCCGAAAGGATAAC ((((((....))).)))	37.6 °C	-19.8 kcal/mol
GCCCAGCGAAAGCATGGC (((..((....))..)))	56 °C	-16 kcal/mol
GCCGGTGGAAACGCTGGC (((.(.(....).).)))	50.8 °C	-40.9 kcal/mol
GCTGAGGAAACTCAGC ((((((....))))))	63.5 °C	-37.7 kcal/mol
GGGGTAGCGAAAGCTCCC (((..(((....))))))	58.4 °C	-23.2 kcal/mol
GTTACACGAAAGTGAAC (((.(((....))))))	36.7 °C	-15.8 kcal/mol
GTCCTCGAAAGAGAGGAC ((((((....)))..)))	52.9 °C	-30.2 kcal/mol
GATCCATTTATGGATC ((((((....))))))	60.8 °C	-44.2 kcal/mol
GTGATGGGAAACTATCGC (.(((.(....).))).)	35.2 °C	-23.4 kcal/mol
GACCTACGAAAGTAAGTC (((.(((....))).)))	38 °C	-23.1 kcal/mol

Sequence	Tm [1]	folding enthalpy [2]
GATAGCGGAAACGCTATC (((((((....)))))))	65.7 °C	-34.4 kcal/mol
GAATGCGGAAACGCGTTC (((.(((....))).)))	54.2 °C	-37.5 kcal/mol
GATCGTAGCAACGATC ((((((....))))))	54.7 °C	-38.6 kcal/mol
GCCCAGCGAAAGCTATGC ((..(((....)))..))	25.6 °C	-5.13 kcal/mol
GTACAGGGAAACCTGTAC (((((((....)))))))	59.4 °C	-40.3 kcal/mol
GCCAGAACGAAAGTTGGC (((..(((....))))))	49.8 °C	-35.8 kcal/mol
GCGTGACTACGC ((((....))))	59.4 °C	-27.2 kcal/mol
GCCAGTCGAAAGACGGC (((.(((....))))))	61.6 °C	-33.8 kcal/mol
GATCCACATTGGATC ((((((...))))))	52.2 °C	-25.2 kcal/mol
GTTATGCGAAAGCAAAAC (((.(((....))).)))	41.2 °C	-21 kcal/mol
GGGCCTGGAAACAGGCTC (.(((((....))))).)	61.6 °C	-15.9 kcal/mol
GTGTTGGGAAACCGATAC ((.(.((....)).).))	33.3 °C	-18.3 kcal/mol
GGTTTCGGAAACGAGACC (((.(((....))).)))	50 °C	-33.1 kcal/mol
GCTGCCGAAAGGCCAGC ((((((....))).)))	61.5 °C	-24.4 kcal/mol
GATCCCTGTGGGATC ((((((...))))))	66.7 °C	-35 kcal/mol
GCCTCGCGAAAGCTATGC ((.(.((....)).).))	15.9 °C	-4.77 kcal/mol
CGCGGAATAGTCCGCG ((((((....))))))	68.5 °C	-25.5 kcal/mol
GCATCGCGAAAGCTCTGC (((..((....))..)))	36.8 °C	-15.9 kcal/mol
GCAACCGAAAGGTCATGC ((((((....)))..)))	32.3 °C	-13 kcal/mol
GAGGGTGGAAACGCTCTC (((.(.(....).).)))	49.4 °C	-20.3 kcal/mol
CGTTCGGAAACGACTACG ((((((....)))..)))	29 °C	-12.6 kcal/mol
GTGTTGCGAAAGCAGCAC (((.(((....))).)))	64.3 °C	-30.2 kcal/mol
GCCCCGCGAAAGCCAGGC (((..((....))..)))	44.8 °C	-20.8 kcal/mol
